Source: PubChem BioAssay (Broad Institute)
Compounds with a hit are over-represented: about 2.2% of the library has one in this group of screens.
DENV2 CPE rescue = protects cells from dengue virus 2 cytopathic effect; DENV2-infected cells, cytopathic effect rescue, plate reader; CPE inhibition, % at 9.99 µM; hit rate 1.7% among 350,000; in the data active = CPE inhibition above about 20%, passing the limit was not always enough; inconclusive = no clear call, values can overlap the other calls; tested in BHK-21 cells;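 also: 0% = median of neutral control wells and 100% = median of positive control wells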
C2C12 statin = suppressors of simvastatin-induced myotoxicity in C2C12 myotubes | ATP luminescence, 48 h; scaled: DMSO 0, geranylgeraniol control 100 | rescue of ATP level, % at 7.49 µM | hit rate 0.78% among 330,000 | AID 602340;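 active = mean ATP rescue above about 67%, or every replicate alone reaching that limit, limit read from the data, passing the limit was not always enough; inconclusive = no clear call, values can overlap the other calls; inactive = mean under the limit and some replicate under it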;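 also: myotubes were challenged with 10 µM simvastatin during compound exposure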
E-selectin induc = E-selectin induction on HUVECs | P16581 | activation, % at 7.58 µM | HUVEC E-selectin immunofluorescence imaging; normalized: neutral wells 0, TNF-alpha wells 100 | hit rate 0.37% among 260,000;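 active = mean E-selectin-positive cell signal at least 10% of the positive control, reached in at least 60% of replicates, without over 20% cell loss; inconclusive = no rule given, readout overlaps actives, possibly toxicity-flagged; inactive = the rest, including those meeting only one limit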
Target sequence (P16581 whole entry, looked up): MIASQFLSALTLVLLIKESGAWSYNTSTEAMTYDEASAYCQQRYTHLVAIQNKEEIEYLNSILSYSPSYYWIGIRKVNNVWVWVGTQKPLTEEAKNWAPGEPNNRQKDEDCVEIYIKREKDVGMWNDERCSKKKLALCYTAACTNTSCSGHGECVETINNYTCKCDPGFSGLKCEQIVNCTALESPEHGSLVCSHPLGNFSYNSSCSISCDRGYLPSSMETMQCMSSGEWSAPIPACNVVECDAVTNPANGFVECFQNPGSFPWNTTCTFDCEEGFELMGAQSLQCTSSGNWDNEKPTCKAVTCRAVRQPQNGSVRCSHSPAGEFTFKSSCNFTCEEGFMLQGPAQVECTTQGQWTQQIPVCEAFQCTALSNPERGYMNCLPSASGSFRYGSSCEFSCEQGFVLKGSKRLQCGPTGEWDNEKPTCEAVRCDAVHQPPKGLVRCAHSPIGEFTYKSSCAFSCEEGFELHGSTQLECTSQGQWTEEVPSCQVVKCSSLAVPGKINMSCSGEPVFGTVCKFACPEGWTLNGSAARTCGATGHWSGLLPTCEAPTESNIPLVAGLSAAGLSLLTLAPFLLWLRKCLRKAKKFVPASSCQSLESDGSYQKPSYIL
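Assay system: HUVEC primary endothelial cells. Input: 3,000 HUVEC seeded per well. Doses: one compound dose added by pin transfer. Read-out basis: % PE-positive cells. Benchmarks: TNF-alpha high, DMSO low. Detection: immunofluorescence imaging. Buffer or medium: EGM-2, gelatin.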
Active calls of the source: *; u = inconclusive; x = no result shown; ! = a repeat was not active.

SMILES	DENV2 CPE rescue	C2C12 statin	E-selectin induc
C[C@@H]1CN([C@@H](C)CO)C(=O)Cc2cc(NC(=O)C3CCCCC3)ccc2O[C@H]1CN(C)CC1CC1	76*	10	0
COc1cccc(=O)c2c(C)oc(C)c12	x	9	x
C[C@@H]1CN([C@@H](C)CO)C(=O)Cc2cc(NC(=O)Cn3cnnn3)ccc2O[C@H]1CN(C)Cc1ccncc1	0	-10	1
C[C@H](CO)N1C[C@H](C)[C@H](CN(C)Cc2ccc(C(=O)O)cc2)Oc2c(NS(=O)(=O)c3ccc(F)cc3)cccc2C1=O	13	-33	1
C[C@@H](NC(=O)C[C@@H]1C[C@H]2c3cc(NC(=O)C4CCC4)ccc3O[C@H]2[C@H](CO)O1)c1ccccc1	6	5	0
C[C@H]1CN([C@@H](C)CO)C(=O)c2cccc(NC(=O)CCCCCC(=O)Nc3ccccc3N)c2O[C@H]1CN(C)S(C)(=O)=O	-3	x	x
CCCC(=O)N1CCC2(CC1)CN(C(=O)C1CC1)[C@H](CO)c1[nH]c3cc(OC)ccc3c12	34*	x	0
CC(C)NC(=O)N[C@H]1CC[C@H](CCNC(=O)C2CCCC2)O[C@@H]1CO	u	-5	0
O=C(Nc1ccc2oc(=O)ccc2c1)c1ccc(-c2cccc([N+](=O)[O-])c2)o1	27*	x	1
CN1C(=O)c2cc(NC(=O)Nc3ccccc3Cl)ccc2OC[C@@H]2O[C@@H](CC(=O)O)CC[C@H]21	18	10	0
C[C@@H]1CN([C@H](C)CO)C(=O)c2cc(NC(=O)NC3CCCCC3)ccc2O[C@@H](C)CCCCO[C@@H]1CN(C)S(=O)(=O)c1ccc(Cl)cc1	-9	x	0
CCC(=O)N1C[C@H](C)[C@@H](OC)CN(C)C(=O)c2cc(NS(=O)(=O)CC)ccc2OC[C@H]1C	4	2	0
COc1ccc(S(=O)(=O)Nc2ccc3c(c2)CC(=O)N([C@H](C)CO)C[C@H](C)[C@@H](CN(C)C(=O)Nc2ccccc2)O3)cc1	12	5	0
CO[C@H]1CN(C)C(=O)c2cc(NS(=O)(=O)c3ccccc3F)ccc2OC[C@@H](C)NC[C@@H]1C	65*	10	0
COCCN(C[C@@H]1[C@@H](c2ccccc2)[C@@H](CO)N1C(C)=O)C(=O)c1ccncc1	-4	3	0
CCSc1sccc1C1C(C#N)=C(N)N(c2cccnc2)C2=C1C(=O)CC(C)(C)C2 (configuration not stated)	x	77*	-3
CO[C@H]1CN(C)C(=O)c2ccc(NC(=O)Nc3ccccc3)cc2OC[C@@H](C)N(C(=O)Nc2c(C)noc2C)C[C@@H]1C	2	1	0
COc1cccc(N2CC(C(=O)Nc3ccc(C(=O)OC(C)C)cc3)CC2=O)c1 (configuration not stated)	x	2	x
CCCC#Cc1ccc2c(c1)O[C@H](CN(C)C(=O)COC)[C@@H](C)CN([C@@H](C)CO)S2(=O)=O	-9	2	0
CC(=O)C1=C(C)Nc2ncnn2C1c1ccc(O)cc1 (configuration not stated)	12	-3	44*
ONC(=Nc1ccccc1)C(=Nc1ccccc1)NO	x	86*	x
COc1ccc(COC(=O)C2=C(C)NC(=O)NC2c2ccccc2)cc1 (configuration not stated)	19	23	0
Cc1c(C(=O)Oc2cccc3ccccc23)cnn1-c1ccccc1	x	100*	x
CCCN(CC(=O)Nc1ccccc1C)C(=O)C1CCN(S(=O)(=O)c2ccc(C)c(C)c2)CC1	27*	1	1
C[C@@H]1CN([C@H](C)CO)C(=O)c2cc(NC(=O)Nc3ccc(F)cc3)ccc2O[C@@H](C)CCCCO[C@H]1CN(C)Cc1ccccc1	3	x	0
Cc1cc(C)cc(NC(=O)c2ccc([N+](=O)[O-])o2)c1	0	x	1
